ChEMBL document CHEMBL1667850, “Indol-2-yl ethanones as novel indoleamine 2,3-dioxygenase (IDO) inhibitors” (Bioorg Med Chem, 2011)
pIC50, pKi: −log10 of the molar value. Calls of active or inactive are those of the source. No cut-off for these calls is given here.

Legend:
[1] = target: Indoleamine 2,3-dioxygenase 1 (Mus musculus) (UniProt P28776); test: Inhibition of mouse IDO expressed in mouse P815B cells assessed as tryptophan degradation at 20 uM; format: cell-based
How it was run: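 2×10^5 cells per well incubated overnight at 37 °C in HBSS with 80 μM L-Trp and 20 μM compound. Supernatant was acetonitrile-precipitated and analysed by HPLC for Trp (280 nm) and kynurenine (360 nm). Percent inhibition of Trp degradation and kynurenine production was calculated relative to maximal activity.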

[2] = target: T1, Indoleamine 2,3-dioxygenase 1 (Homo sapiens, UniProt P14902); test: Inhibition of human IDO activity by spectrophotometry; conditions: for pIC50: read-out: IC50
Target sequence in this assay (P14902 whole entry): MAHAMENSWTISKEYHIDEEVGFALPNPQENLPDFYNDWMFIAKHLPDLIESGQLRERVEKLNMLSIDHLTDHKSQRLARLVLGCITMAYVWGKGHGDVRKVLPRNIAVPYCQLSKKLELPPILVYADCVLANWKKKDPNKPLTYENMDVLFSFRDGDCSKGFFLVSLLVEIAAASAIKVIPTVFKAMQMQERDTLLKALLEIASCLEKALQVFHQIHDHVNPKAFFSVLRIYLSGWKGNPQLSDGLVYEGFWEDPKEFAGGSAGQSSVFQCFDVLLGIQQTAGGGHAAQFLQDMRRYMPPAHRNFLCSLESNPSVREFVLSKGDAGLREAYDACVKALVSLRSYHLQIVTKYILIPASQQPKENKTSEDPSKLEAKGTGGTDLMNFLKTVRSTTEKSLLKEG

[3] = target: T1, Indoleamine 2,3-dioxygenase 1; test: Inhibition of IDO
Target sequence in this assay (P14902 whole entry): as above

[4] = target: T1, Indoleamine 2,3-dioxygenase 1; test: Inhibition of human IDO activity at 100 uM by spectrophotometry
How it was run: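 Recombinant N-His-tagged human IDO (Ala2–Gly403), expressed in E. coli BL21 AI and Ni-IMAC purified, 0.375 μg per well. Reaction in 50 mM phosphate pH 6.5 with 5 μM methylene blue, 40 mM ascorbate and 100 μM L-Trp, 60 min at room temperature. Stopped with 1 mM H2O2; change in OD320 read against a pre-enzyme baseline.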
Target sequence in this assay (P14902 whole entry, looked up): as the sequence (P14902 whole entry) above

[5] = Cytotoxicity against mouse P815B cells at 20 uM by MTT assay; format: cell-based
How it was run: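 MTT viability on the cells left in wells after the 20 μM overnight IDO assay in HBSS at 37 °C. Culture medium (Iscove, 10% FCS, amino acids) and MTT were added for 3–4 h at 37 °C. Formazan was dissolved in SDS/DMF overnight at 37 °C and read at 570/650 nm.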

Chain of Indoleamine 2,3-dioxygenase 1 (Mus musculus) (P28776 whole entry, looked up): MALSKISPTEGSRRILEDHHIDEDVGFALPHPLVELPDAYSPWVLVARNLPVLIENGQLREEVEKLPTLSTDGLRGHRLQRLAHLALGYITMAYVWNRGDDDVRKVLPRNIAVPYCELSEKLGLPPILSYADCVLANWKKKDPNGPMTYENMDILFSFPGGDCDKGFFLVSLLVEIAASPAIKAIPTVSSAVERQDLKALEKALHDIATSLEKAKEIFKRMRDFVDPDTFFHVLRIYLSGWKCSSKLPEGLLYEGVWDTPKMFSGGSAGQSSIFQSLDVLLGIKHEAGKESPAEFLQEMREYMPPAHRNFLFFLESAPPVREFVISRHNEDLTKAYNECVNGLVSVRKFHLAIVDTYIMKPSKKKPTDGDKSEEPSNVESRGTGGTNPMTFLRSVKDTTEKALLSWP

inhibition [1] | pIC50 [2] | SMILES | also measured
6% | 4.09 | COc1cccc2cc(C(=O)Cc3cccnc3)[nH]c12 | –
inactive | – | O=C(Cc1cccnc1)c1cc2cc([N+](=O)[O-])ccc2[nH]1 | IC50 [2]: Not Active
12% | 4.88 | O=C(Cc1cccnc1)c1cc2cc(OC(F)(F)F)ccc2[nH]1 | –
– | 4.31 | COc1ccc2[nH]c(C(=O)Cc3cccnc3)cc2c1 | –
24% | 4.61 | O=C(Cc1cccnc1)c1cc2cc(Cl)ccc2[nH]1 | –
– | – | c1ccc2c(c1)[nH]c1cnccc12 [NORHARMANE] | pKi [3]: 3.92
inactive | – | c1cncc(CCc2cc3ccccc3[nH]2)c1 | IC50 [2]: Not Active
inactive | 4.03 | O=C(Nc1cccnc1)c1cc2ccccc2[nH]1 | –
21% | 4.06 | Cc1ccc2[nH]c(C(=O)Cc3cccnc3)cc2c1 | –
10% | 4.43 | O=C(Cc1ccccn1)c1cc2ccccc2[nH]1 | –
12% | 3.82 | O=C(Cc1cccnc1)c1cc2c(F)cccc2[nH]1 | –
inactive | 4.08 | O=C(Cc1cccnc1)c1cc2c(O)cccc2[nH]1 | –
25% | – | O/N=C(/Cc1cccnc1)c1cc2ccccc2[nH]1 | inhibition [4]: 19.4%
inactive | – | O=C(Cc1cccnc1)c1[nH]c2ccccc2c1Br | IC50 [2]: Not Active
– | 4.35 | COc1cc(OC)c2cc(C(=O)Cc3cccnc3)[nH]c2c1 | Activity [5]: Toxic
inactive | 4.54 | O=C(Cc1ccccc1)c1cc2ccccc2[nH]1 | –

inhibition [1] | pIC50 [2] | SMILES | also measured
inactive | 4.74 | O=C(Cc1cccnc1)c1cc2cc(Br)ccc2[nH]1 | –
inactive | – | COc1ccc2[nH]c(C(=O)Cc3cccnc3)cc2c1OCc1ccccc1 | IC50 [2]: Not Active
inactive | – | O=C(Cc1ccncc1)c1cc2ccccc2[nH]1 | IC50 [2]: Not Active
inactive | 3.86 | O=C(Cc1cccnc1)c1cc2c(Cl)cc(Cl)cc2[nH]1 | –
24% | 4.44 | O=C(Cc1cccnc1)c1cc2cc(F)ccc2[nH]1 | –
inactive | 3.85 | CC(C(=O)c1cc2ccccc2[nH]1)c1cccnc1 (stereo not given) | –
13% | 4.19 | O=C(Cc1cccnc1)c1cc2ccccc2[nH]1 | –
inactive | 4.47 | Cn1c(C(=O)Cc2cccnc2)cc2ccccc21 | –
11% | 4.20 | COc1ccc2[nH]c(C(=O)Cc3cccnc3)cc2c1O | –
inactive | 4.43 | O=C(Cc1cccnc1)c1cc2cc(O)ccc2[nH]1 | –
inactive | 4.02 | O=C(Cc1cccnc1)c1cc2cc(-c3ccccc3)ccc2[nH]1 | –
inactive | – | OC(Cc1cccnc1)c1cc2ccccc2[nH]1 (stereo not given) | IC50 [2]: Not Active
inactive | 4.58 | O=C(Cc1cnccn1)c1cc2ccccc2[nH]1 | –
inactive | 4.24 | COc1cccc2[nH]c(C(=O)Cc3cccnc3)cc12 | –
inactive | 4.37 | O=C(Cc1cccnc1)c1cc2ccc(F)cc2[nH]1 | –
